Cneo AK release: causes C. neoformans cell lysis | AID 651654 | lysis activity, % at 15 µM | hit rate 0.2% among 360,000 | adenylate kinase release luminescence, 4 h; normalised: neutral wells 0, clomiphene wells 100;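 active = mean lysis activity across replicates of at least 80%, whatever share of replicates individually reach that level; inactive = mean lysis activity below 80%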
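Material – log-phase Cryptococcus neoformans yeast cells · Input – 5 × 10^6 yeast cells/mL · Medium – fresh YPD growth medium · Doses – single compound concentration per well · Timing – static 4 h at 37 °C with compound, 1 h detection · Detection – adenylate kinase release luminescence · Read-out – signal increase indicating cell lysis · Control set – Clomiphene as positive lysis control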
miR122 inh: miR-122 inhibition in Huh7 cells. Huh7 miR-122 Renilla luciferase sensor, 48 h; neutral wells = 0, positive control = 100. activation (reporter increase), % at 12.5 µM. hit rate 0.3% among 340,000. AID 602342;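 active = mean replicate activation score at least 90 and every replicate individually at or above 90; inconclusive = only one of the two criteria met; inactive = neither criterion met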;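 also: higher luciferase means less miR-122 activity so hits act as miR-122 inhibitors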
Ecoli rRNA inh: inhibitors of bacterial rRNA selective over humanized ribosomes | E. coli WT GFP vs humanized-ribosome RFP mutants, fluorescence, 24 h; active compounds read low; DMSO median 0, no signal -100 | GFP signal change (wild-type ribosome), % (no concentration beside the values) | hit rate 1.6% among 350,000 | AID 720706;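 active = significant combined selectivity score with lowered wild-type GFP, culture density cut under 30%, mutant RFP and density less affected; inactive = any of these conditions unmet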
E-selectin induc: E-selectin induction on HUVECs; P16581; activation, % at 7.58 µM; HUVEC E-selectin immunofluorescence imaging; normalized: neutral wells 0, TNF-alpha wells 100; hit rate 0.37% among 260,000; AID 686992;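 active = mean E-selectin-positive cell signal at least 10% of the positive control, reached in at least 60% of replicates, without over 20% cell loss; inconclusive = no rule given, readout overlaps actives, possibly toxicity-flagged; inactive = the rest, including those meeting only one limit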
Target sequence (P16581 whole entry, looked up): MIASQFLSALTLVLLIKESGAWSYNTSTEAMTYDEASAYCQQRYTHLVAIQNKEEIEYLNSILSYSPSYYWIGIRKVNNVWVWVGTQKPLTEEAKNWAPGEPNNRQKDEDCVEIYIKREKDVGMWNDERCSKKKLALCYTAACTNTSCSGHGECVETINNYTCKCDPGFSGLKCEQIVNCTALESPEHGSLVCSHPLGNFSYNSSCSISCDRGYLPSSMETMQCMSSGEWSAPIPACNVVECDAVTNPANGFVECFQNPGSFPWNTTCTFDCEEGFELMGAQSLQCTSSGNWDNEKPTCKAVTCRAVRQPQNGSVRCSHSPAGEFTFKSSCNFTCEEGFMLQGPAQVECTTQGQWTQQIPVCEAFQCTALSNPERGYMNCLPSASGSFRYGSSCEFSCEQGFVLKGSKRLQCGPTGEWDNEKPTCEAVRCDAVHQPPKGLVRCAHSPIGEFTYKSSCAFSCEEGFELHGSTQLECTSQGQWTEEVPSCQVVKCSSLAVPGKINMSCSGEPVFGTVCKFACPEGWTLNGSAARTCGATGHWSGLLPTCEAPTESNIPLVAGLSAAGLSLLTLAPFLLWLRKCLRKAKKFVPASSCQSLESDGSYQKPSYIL
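Assay system: HUVEC, human umbilical vein endothelial cells / Amount: 3,000 HUVEC/well / Controls: TNF-alpha positive control, DMSO neutral control / Compound dosing: single concentration / Medium: EGM-2 over gelatin coat / Evaluation: percent E-selectin-positive cells / Signal: immunofluorescence imaging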
DENV2 CPE: inhibitors of DENV2 cytopathic effect; hit rate 1.7% among 350,000; DENV2-infected cells, cytopathic effect rescue, plate reader; CPE inhibition, % at 9.99 µM; in the data active = CPE inhibition above about 20%, passing the limit was not always enough; inconclusive = no clear call, values can overlap the other calls; tested in BHK-21 cells;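 also: 0% = median of neutral control wells and 100% = median of positive control wells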
* hit, by the source's call; ? = inconclusive; · = no result shown; ! = repeats disagree; [ ] = dose if it differs, or a comment. Sampled rows, rich in hits. Any-hit rate of the full collection: about 3.1%.

SMILES	Cneo AK release	miR122 inh	Ecoli rRNA inh	E-selectin induc	DENV2 CPE
COc1ccc(N2CCN(CC(=O)Nc3ncc(C)s3)CC2)cc1	-1	·	10	0	-2
COc1ccc(NC(=O)Cc2ccc(C)c(C)c2)cc1S(=O)(=O)N1CCCCC1	·	·	-29*	0	12
Cc1nn(-c2ccccc2)c(Cl)c1/C=C1\SC(=S)N(CCCCCC(=O)O)C1=O	·	0	-32*	·	4
O=S(=O)(c1cccs1)N1CCCCN2[C@@H](CO)[C@@H](c3ccc(C4=CCCC4)cc3)[C@@H]2C1	10	5[16.7 µM]	-34*	-1	10
CS(=O)(=O)n1nc(-c2cccnc2)nc1NCc1ccccc1	·	·	5	1	-4
Fc1cccc(Cn2cc(C(=S)N3CCCCC3)c3ccccc32)c1	-1	24	·	·	·
Cc1ccc(S(=O)(=O)N(C)C[C@@H]2OCCCC[C@H](C)Oc3ccc(N(C)C)cc3C(=O)N([C@H](C)CO)C[C@@H]2C)cc1	·	-7[16.7 µM]	-5	0	·
CCCN(C)C[C@@H]1Oc2cc(C#Cc3ccc(F)cc3)ccc2S(=O)(=O)N([C@@H](C)CO)C[C@@H]1C	2	3[16.7 µM]	0	0	-1
O=C(CN1CCN(c2cccc(C(F)(F)F)c2)CC1)N(C1CC1)C1CCS(=O)(=O)C1 (centres undefined)	0	·	4	0	3
Cc1ccc(S(=O)(=O)Nc2ccc3c(c2)C(=O)N([C@@H](C)CO)C[C@@H](C)[C@@H](CN(C)C(=O)Nc2cccc4ccccc24)OCCCC[C@@H](C)O3)cc1	2	-8[16.7 µM]	1	0	-7
C[C@@H]1COCn2nncc2CC[C@@H](Cc2ccccc2)C(=O)N1	·	·	6	·	·
COc1ccc(S(=O)(=O)N(C)C[C@@H]2Oc3ccc(N(C)C)cc3CC(=O)N([C@H](C)CO)C[C@@H]2C)cc1	-12	0[16.7 µM]	0	0	23*
C[C@H]1CCCCO[C@H](CN(C)C(=O)Nc2ccccc2)[C@@H](C)CN([C@@H](C)CO)C(=O)c2cc(NC(=O)Nc3ccc(C(F)(F)F)cc3)ccc2O1	·	·	5	0	60*
CC(C)NC(=O)COC(=O)c1ccc(NS(=O)(=O)c2ccc3c(c2)OCCO3)cc1	0	280*	·	·	·
CN1CCN(S(=O)(=O)c2cccs2)CC1	·	·	16	0	34*
C/C=C/c1ccc2c(c1)O[C@@H](CN(C)S(=O)(=O)c1ccc(F)cc1)[C@@H](C)CN([C@@H](C)CO)S2(=O)=O	0	4[16.7 µM]	-4	0	0
Cc1ccc(S(=O)(=O)Nc2ccc3c(c2)CC(=O)N([C@@H](C)CO)C[C@@H](C)[C@H](CN(C)Cc2ccc(Oc4ccccc4)cc2)O3)cc1	-3	-8[16.7 µM]	3	0	-26
CN(C1CCCCC1)S(=O)(=O)c1cn(C)c(=O)n(C)c1=O	-1	4	4	29*	1
O=C(c1ccco1)N1CCN(C(=O)C2CC2)CC1	-2	-13	2	37*	-9
CS(=O)(=O)N1CC2C(c3ccc(Br)cc3)C(C1)N2CC(F)(F)F (centres undefined)	·	·	-4	·	·
O=C1NC(Cc2ccc(O)cc2)c2nc3ccccc3c(=O)n2-c2cc(Cl)ccc21 (centres undefined)	·	·	-5	0	-5
Cc1cc(C)nc(-n2nc(C)c(Sc3ccc(F)cc3)c2N)n1	3	-6	-40*	·	·
COc1ccc(S(=O)(=O)Nc2ccc3c(c2)C(=O)N([C@@H](C)CO)C[C@H](C)[C@@H](CN(C)C(=O)C2CCCCC2)OCCCC[C@H](C)O3)cc1	-2	4[16.7 µM]	-3	1	3
Cc1ccc(S(=O)(=O)N(C)C[C@@H]2OCCCC[C@H](C)Oc3ccc(NS(=O)(=O)c4ccccc4)cc3C(=O)N([C@H](C)CO)C[C@H]2C)cc1	0	-7[16.7 µM]	-1	0	2
Cc1ccc(NC(=O)c2ccc3c(c2)OCO3)cc1S(=O)(=O)N1CCOCC1	0	9	-18*	·	-9
Clc1cccc(-c2noc3ncnc(Nc4ccc5c(c4)OCO5)c23)c1	-2	17	-22*	0	-5
O=C(Nc1ccccc1F)N1CC(=O)N2[C@H](CO)[C@@H](c3ccc(-c4ccccc4)cc3)[C@H]2C1	·	·	2	0	43*
CC(=O)N(c1ccccc1)c1c(F)c(F)c(F)c(F)c1F	1	-10	·	·	·
CN1[C@@H]2c3ccc(-c4cccnc4)c(=O)n3C[C@@H]2[C@@H](CO)[C@@H]1C(=O)N1CCc2ccccc2C1	113*	5[16.7 µM]	2	0	-7

Bioassay records deposited in PubChem BioAssay by Broad Institute.
